Data reported in ChEMBL document CHEMBL1146216, “Synthesis and biological activity of a gemcitabine phosphoramidate prodrug” (J Med Chem, 2007).

How the values were obtained:
SW1573 [1] = assay: Growth inhibition of SW1573 cells by SRB assay in presence of dipyridamole; type: functional, cell-based; details: Homo sapiens
In short: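 SW1573 cells cultured in DMEM, 10% FCS, 20 mM HEPES, 37 °C, 5% CO2. Plated at 5000 cells/well and given graded drug concentrations with the nucleoside transport inhibitor dipyridamole at 1 µM final, for 72 h. SRB read-out at OD 540 or 492 nm. Growth is expressed relative to time-zero and untreated wells.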

CCRF-CEM [2] = assay: Growth inhibition of CEM cells by MTT assay in presence of dipyridamole; details: Homo sapiens
CCRF-CEM [3] = assay: Growth inhibition of CEM cells by MTT assay; details: Homo sapiens
A549 [4] = assay: Growth inhibition of A549 cells by SRB assay in presence of dipyridamole; type: functional, cell-based; details: Homo sapiens
In short: (§1)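 SRB growth assay run with the nucleoside transport inhibitor dipyridamole at 1 µM final. Cells were seeded at 5000/well and exposed to a range of drug concentrations for 72 h at 37 °C, 5% CO2. Media: DMEM for A2780 and the dCK-deficient AG6000; RPMI for A549, H292 and H460; each with 10% FCS and 20 mM HEPES. Relative growth was calculated against ODzero and untreated controls.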

NCI-H460 [5] = assay: Growth inhibition of H460 cells by SRB assay; type: functional, cell-based; details: Homo sapiens
In short: (§2)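 Cells seeded at 5000/well and exposed to a range of drug concentrations for 72 h at 37 °C, 5% CO2, then read by SRB. A2780 and its dCK-deficient variant AG6000 were grown in DMEM; A549, H292 and H460 in RPMI; both media had 10% FCS and 20 mM HEPES. OD was read at 540 or 492 nm. Relative growth = (ODtreated − ODzero)/(ODcontrol − ODzero) × 100%, with ODzero taken at drug addition.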

NCI-H460 [6] = assay: Growth inhibition of H460 cells by SRB assay in presence of dipyridamole; type: functional, cell-based; details: Homo sapiens; in short: as §1
[7] = Growth inhibition of H292 cells by SRB assay in presence of dipyridamole; type: functional, cell-based; details: Homo sapiens, NCI-H292; in short: as §1
[8] = Growth inhibition of AG6000 cells by SRB assay in presence of dipyridamole; type: functional, cell-based; details: Homo sapiens; in short: as §1
CCRF-CEM [9] = assay: Growth inhibition of dCK deficient CEM cells by MTT assay in presence of dipyridamole; details: Homo sapiens
A549 [10] = assay: Growth inhibition of A549 cells by SRB assay; type: functional, cell-based; details: Homo sapiens; in short: as §2
[11] = Growth inhibition of AG6000 cells by SRB assay; type: functional, cell-based; details: Homo sapiens; in short: as §2
SW1573 [12] = assay: Growth inhibition of SW1573 cells by SRB assay; type: functional, cell-based; details: Homo sapiens
In short: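 SW1573 NSCLC cells grown in DMEM with 10% FCS and 20 mM HEPES at 37 °C, 5% CO2. Seeded at 5000 cells/well and exposed to a range of drug concentrations for 72 h, then SRB assay. OD read at 540 or 492 nm. Relative growth = (ODtreated − ODzero)/(ODcontrol − ODzero) × 100%, with ODzero taken at drug addition.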

A2780 [13] = assay: Growth inhibition of A2780 cells by SRB assay in presence of dipyridamole; type: functional, cell-based; details: Homo sapiens; in short: as §1
CCRF-CEM [14] = assay: Growth inhibition of dCK deficient CEM cells by MTT assay; details: Homo sapiens
A2780 [15] = assay: Growth inhibition of A2780 cells by SRB assay; type: functional, cell-based; details: Homo sapiens; in short: as §2
[16] = Growth inhibition of H292 cells by SRB assay; type: functional, cell-based; details: Homo sapiens, NCI-H292; in short: as §2

`Nc1ccn([C@@H]2O[C@H](CO)[C@@H](O)C2(F)F)c(=O)n1` [GEMCITABINE] showed an IC50 (SW1573 [1]) of 275 nM, an IC50 (CCRF-CEM [2]) of 1000 nM and an IC50 (CCRF-CEM [3]) of 130 nM. It also gave an IC50 (A549 [4]) of 225 nM, an IC50 (NCI-H460 [5]) of 10 nM and an IC50 (NCI-H460 [6]) of 103 nM. The IC50 [7] was 210 nM, the IC50 [8] was 20000 nM and the IC50 (CCRF-CEM [9]) was 100000 nM. The IC50 (A549 [10]) was 14 nM, the IC50 [11] was 20000 nM and the IC50 (SW1573 [12]) was 16 nM. It also gave an IC50 (A2780 [13]) of 15 nM, an IC50 (CCRF-CEM [14]) of 50000 nM and an IC50 (A2780 [15]) of 1.5 nM. For the same compound, the IC50 [16] was 13 nM.
